System: MS2 coat protein
Experiment: apparent Kd, MS2 coat protein; higher = weaker binding; RNA-MaP array
Method in brief: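 With or without input ligand, designed RNAs transcribed on an Illumina sequencing chip from sequenced DNA templates were incubated at room temperature with fluorescently labeled MS2 coat protein at 1.5 nM to 3 μM. The buffer was Tris-HCl pH 7.5 with KCl, MgCl2, BSA, DTT, tRNA and Tween20, and incubation ran 0.8–1.5 h at the lowest and 10–20 min at the highest concentrations. Apparent Kd is reported as the median of fits to binding curves from individual clusters. Designs measured on fewer than 10 clusters are not included.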

[1] = designed as: OFF switch for flavin mononucleotide, no ligand
[2] = ligand present: flavin mononucleotide, designed as: OFF switch for flavin mononucleotide
[3] = designed as: ON switch for flavin mononucleotide, no ligand
[4] = ligand present: flavin mononucleotide, designed as: ON switch for flavin mononucleotide
[5] = designed as: ON switch for tryptophan, no ligand
[6] = ligand present: tryptophan, designed as: ON switch for tryptophan
[7] = designed as: ON switch for theophylline, no ligand
[8] = ligand present: theophylline, designed as: ON switch for theophylline

Sequence	apparent Kd [1] [nM]	apparent Kd [2] [nM]	also measured
ACACCUAUAGUGAGGAUAUAGAUCGAAACAAUCGACAAGAAGGCACAUGAGGAUCACCCAUGUAAGGCGCAAAU	6.55	5.97	–
ACAGCACAUGAGGAUCACCCAUGUCGACAUGUAUUAGGAUAUGAUCCGCGCUAGACACCAUCAGAAGGAAUACCGA	–	–	apparent Kd [3]: 43 nM; apparent Kd [4]: 23.7 nM
ACAUGAGGAUCACCCAUGUAAUAUAUAAAGACUAAAACUAGUUAGGAUAUAUCACAUGUACAGGGAUAGAAGGAACUAGUCUGC	–	–	apparent Kd [3]: 7.15 nM; apparent Kd [4]: 5.84 nM
ACAUGAGGAUCACCCAUGUUCUCAAGUAUAAUAGAUAAAUCAAGAAGGGCUAAUCGACCGAAUAAGCAGGAUAUUGUGAUAUGG	18.3	21.2	–
ACCUCGUAAGGAUAUAGAUGCCCGUACACAACAACAGAACUCUAGAAGGUACAUGAGGAUCACCCAUGUUGAUG	21.5	20.9	–
ACGAAACAAGCGGCCGCCACUUCGUGGUGCUAAGGCUUGAUACUACAUGAGGAUCACCCAUGUCGAAGGACCGGGCUUGCGACUG	–	–	apparent Kd [5]: 53.9 nM; apparent Kd [6]: 51.9 nM
ACGAGCACCUCAGGAUAUGGAAAGGACUCUUCAUUGGCUACUCGAACAUGAGGAUCACCCAUGUUCCAGAAGGGAGGAGAAGCC	7.07	11.6	–
ACGUGACACGAGAAGGGUCUUAAAUGUUGAUUGACAGGAUAUCGUUCCCACGAUACAUAGACGGACAUGAGGAUCACCCAUGUG	–	–	apparent Kd [3]: 85.8 nM; apparent Kd [4]: 30.3 nM
ACGUGGCAACAUGAGGAUCACCCAUGUAAAGAUAAUGAUUACAGAAGGCCCGGAGGAAGGCAAAGGGAGGAUAUGUGUGCCUAC	–	–	apparent Kd [3]: 29.8 nM; apparent Kd [4]: 12.7 nM
ACGUUCCUGAGAGGAUAUUCCAACAUGAGGAUCACCCAUGUAGAUGGUCGAUGCUUCCAUUCAGCGAAGAAGGCUCUAAAGGGC	22.3	15.7	–
ACGUUGCAGCAAGGAUAUUCGAGACUACUAGAAGAAGAAGGUGCCGUGCUCUUCACAUGAGGAUCACCCAUGUGGCGUUAAUUU	9.11	8.35	–
ACUCGUUAAGGAUAUACUCGGUUUACUUGCAUGUUCGGCGCACAUGAGGAUCACCCAUGUAGAAGGUAAUAUUC	24.6	27.2	–
AGACCAUCCUUAGGAUAUGGCUAUCUUAUCAAGCCAGAAGGAAGGGCCUCAUCUAACAUGAGGAUCACCCAUGUGCGCAAGUUU	81.3	51.9	–
AGCACAAUAGGAUAUACAUGAGGAUCACCCAUGUAGAAAUUUGGUACCCGGGUGUCUUGUAGAAGGAUAGAAGA	16.4	15.1	–
AGCCAAUAAGGAUAUACAUUUAGAGAUCAUCGUACAAAGUAACAUGAGGAUCACCCAUGUAGAAGGUAUGCAGC	10.2	11.3	–
AGGCAACAUGAGGAUCACCCAUGUCAGGAUAUAGUAAACACAAAUACGAGAAAUAUAACUAGAAGGGACAUAAU	16.6	18.5	–
AGUCAAAAUUAGAAGGAGCGUUGACCCUGUUAGCUAGGAUAUAAUUCAUGCGAACAUGAGGAUCACCCAUGUAGACGUACCAAC	–	–	apparent Kd [3]: 86.5 nM; apparent Kd [4]: 44.9 nM
AGUGCAAAUGUAGGAUAUGGACAUGAGGAUCACCCAUGUCAUUAAUAUUAUCGGUCCAAUUUUCUCCAGAAGGACAAAGGCUUG	11.6	10.1	–
AGUUCUGGAGGAUAUACAUCCUCAAUGUCCAACCUGCGGAUACAUGAGGAUCACCCAUGUAGAAGGCCACACAA	6.53	9.75	–
AUCUUUGUAGGAUAUCCUGAGGCAAACAUGAGGAUCACCCAUGUCCCAAGAAUGACUAAAGGAGAAGGACACUCGG	20.6	20.7	–
AUGGACCCAAAGAAGGAGAUCUGGACGACCCAUCUAGGAUAUUUGGCGCGCCCAUCCACCUGCACAUGAGGAUCACCCAUGUCG	–	–	apparent Kd [3]: 11.9 nM; apparent Kd [4]: 9.55 nM

Sequence	apparent Kd [1] [nM]	apparent Kd [2] [nM]	also measured
AUGGGUACCACAGGAUAUUAGUAACACAUGAGGAUCACCCAUGUUUUACCGCUUGAAGCUUAGACUAAGAAGGGUGGCUUAGAA	–	–	apparent Kd [3]: 55.1 nM; apparent Kd [4]: 23.9 nM
AUGUAGCCGUCGACUGUACCUUAUGCCGAUACCAGCUACCCGUGAAGCCCUUGGCAGCGGGAAACAUGAGGAUCACCCAUGUCAG	–	–	apparent Kd (designed as: OFF switch for theophylline, no ligand): 23.9 nM; apparent Kd (ligand present: theophylline, designed as: OFF switch for theophylline): 41.3 nM
AUUAAUUCAGGAUAUACAUGAGGAUCACCCAUGUGGCGAAAGAACAUAUAGGAAACAAGUAGAAGGGAAUAGAU	17.9	16.4	–
AUUCAAAUAACAGGAUAUGACAUAAACUACGAAUCAGAAGGGUUACAUAAAUCAACAUGAGGAUCACCCAUGUAUACUCCACAA	–	–	apparent Kd [3]: 17.5 nM; apparent Kd [4]: 11.7 nM
AUUGGAGACUGGUACAUGAGGAUCACCCAUGUUAAUAACAGUAGAAGGCCCGCGGUUAGAAGAUGGGAGGAUAUACACGUGGGU	10.4	17.8	–
CAGCCACAUGAGGAUCACCCAUGUGAUGAUACCAGCUUCGUCUUAAGCCCUUGGCAGCAUAUCUCUUUGUUCUCAUACAUAGCAU	–	–	apparent Kd [7]: 11.1 nM; apparent Kd [8]: 12.3 nM
CAGUCUCUAGCGGCCGCCACUGUUCUGCUGGUGCUGCUGAACGAACAUGAGGAUCACCCAUGUCUCAGGACCGGGCUUCAGACUC	–	–	apparent Kd [5]: 26.1 nM; apparent Kd [6]: 26.9 nM
CAUCGUCGGUCGGCCGCCACUACUGGACAUGAGGAUCACCCAUGUGGCCCGCUGUAUUAACCGCGUAGGACCGGGACGGGAGGUA	–	–	apparent Kd (designed as: OFF switch for tryptophan, no ligand): 30 nM; apparent Kd (ligand present: tryptophan, designed as: OFF switch for tryptophan): 32.9 nM
CAUUCCAAGGCGGAGGAUAUUCGGAUCGCCACAUGAGGAUCACCCAUGUACGAGUAGUCUGCAACGAAGAAGGCCGUACGUCACCA	–	–	apparent Kd [3]: 10.5 nM; apparent Kd [4]: 6.57 nM
CAUUCGAAGGUGAGGAUAUAGCUACAGUUAAAUGUCUAGAAGGCACAUGAGGAUCACCCAUGUAGGGUCUCUCA	238	630	–
CAUUGAGCAGCUGAUACCAGUGCCUGAACUUACAUGAGGAUCACCCAUGUAUGCCCAAAACACCCUUGGCAGCAGAGGAAGAUCG	–	–	apparent Kd [7]: 14.5 nM; apparent Kd [8]: 13.9 nM
CCAACCUGUCGAGCACCAUAACAUGAGGAUCACCCAUGUAUCAGAAGGUGUGUGAGUAAGGAAGACAAGGAUAUGACUCGACGC	–	–	apparent Kd [3]: 16.9 nM; apparent Kd [4]: 12.7 nM
CCAUGAAGAUAGGAUAUAGGUCGAGUUCCCGAACAAGAAGGAUCGACAUGAGGAUCACCCAUGUGCAUCCAUGA	27.1	21.1	–
CCAUGCGUUGAGAAGGUGCUCGGGAAUCCACAUGAGGAUCACCCAUGUUGACUAGUAAGGCAUCGCAAGGAUAUCAGCUAUCUC	28.8	25.3	–
CCCAACAUGAGGAUCACCCAUGUUCCGGGUCGAGGACCGGUACGGCCGCCACUCGGUAUGAUGGGUGUGCAGCGUAUCUGCACCA	–	–	apparent Kd [5]: 38.5 nM; apparent Kd [6]: 17.2 nM
CCGCUCGGGACAUGAGGAUCACCCAUGUUACCUUGCCGUGAGAGAAGGGACACGGCCAGCUCAUGUCAGGAUAUCUCAGCGUAU	–	–	apparent Kd [3]: 48.3 nM; apparent Kd [4]: 12.4 nM
CCGUAUCGACCAGGAUAUUCAAUAGCGCCACAUGAGGAUCACCCAUGUUUAUAUCUUCAUGGAAGGAAGAAGGGGUACAAGCGG	199	240	–
CCUAACUGCGAGAAGGUACAGCGAUAGUGACUGUAAGGAUAUCGGGCGGUGCAUAUCUUAGUAAUACAUGAGGAUCACCCAUGU	8.7	6.82	–
CCUAGACAAGAGAAGGUUGAGAAGAAACUUUGCAAAGGAUAUCUAAACAUGAGGAUCACCCAUGUCGAUAUAUGGGUAGGCGAA	102	91.4	–
CCUCCUCAUCGAGGAUAUUGGGUCUGACCUCCAUUUAGACAUGAGGAUCACCCAUGUAAAGUGUCCAAGAAGGCGAUACCGGGA	–	–	apparent Kd [3]: 817 nM; apparent Kd [4]: 648 nM

— the EternaBench riboswitch data
